Columns and labels:
EJ cells [1] = assay: Annexin V-FITC/PI staining flow cytometry of apoptosis; type: cell-based, human; conditions: for Percentage of apoptotic cells (Annexin V-FITC/PI flow cytometry) / Effect of caspase inhibitors on induced apoptosis: 1.0 μM, 24 h; for Percentage of apoptotic cells (Annexin V-FITC/PI flow cytometry): mean ± SD; for Effect of caspase inhibitors on induced apoptosis: with 20 μM Z-LEHD-FMK or z-DEVD-fmk (Ac-DEVD-CHO)
In short: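 EJ cells were seeded at 1×10^6 per well, left overnight, then given 1.0 μM test compound for 24 h. Some wells also received 20 μM caspase-3 (Ac-DEVD-CHO) or caspase-9 (Z-LEHD-FMK) inhibitor, or a 2 h pretreatment with 5 mM NAC. Harvested cells were stained with Annexin V-FITC/PI and read by flow cytometry for percent apoptotic cells. Mean ± SD of triplicates.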

[2] = test system: human bladder cancer EJ cell line; assay: Cell viability MTT assay; type: cell-based
In short: (§1)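 Cells seeded at 5×10^3 per well: EJ in RPMI 1640, SV-HUC-1 in F-12K, both with 10% FBS. Test compound came from 25 mmol/L DMSO stock diluted in serum-free medium or PBS. Series run at graded concentrations for 24 h, or at 1.0 μM over varying times. MTT added for 4 h at 37 °C, formazan dissolved in DMSO, A570 read. Viability relative to untreated (100%); ≥3 repeats.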

EJ cells [3] = assay: AO/EB dual staining, morphological assessment of apoptotic cells; type: cell-based, human; conditions: 1.0 μM, 24 h, mean ± SD
In short: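 EJ cells (RPMI 1640, 10% FBS, 37 °C, 5% CO2) exposed to 1.0 μM test compound for 24 h, then trypsinised, pelleted and PBS-washed. Stained with 100 μg/mL AO and 100 μg/mL EB for 10 min at 4 °C in the dark. Scored by fluorescence microscopy for nuclear condensation and shrinkage. Apoptotic rate = apoptotic cells/total counted. Mean ± SD of triplicates.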

EJ cells [4] = assay: Colony-formation assay; type: cell-based, human; conditions: 1.0 μM, 24 h, then 10 days growth
In short: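 EJ cells at 1×10^6 per well given 1.0 μM test compound for 24 h. Harvested and replated at 5×10^2 cells per well in fresh 10% FBS medium, then grown 10 days. Colonies fixed, stained with 1% crystal violet in 10% methanol and counted blinded under a microscope. Mean ± SD of triplicates.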

Bcl-2 = assay: Western blotting analysis of Bcl-2; type: cell-based, human; conditions: EJ cells, 1.0 μM, 24 h
In short: (§2)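 EJ cells received 1.0 μM test compound for 24 h, with or without 2 h pretreatment with 5 mM NAC. Lysed in RIPA with protease inhibitor; 30 μg protein (BCA) run on 10–12% SDS-PAGE and moved to PVDF. Blocked 30 min at room temperature in TBS, 0.1% Triton X-100, 5% milk. Primary antibody overnight at 4 °C, HRP secondary 1 h, ECL detection. GAPDH loading control.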

caspase-9 = assay: Caspase-9 activity measurement in cell lysates; type: cell-based, human; conditions: EJ cells, 1.0 μM, 24 h, vs control and TAT-treated cells
In short: (§3)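 EJ cells treated for 24 h with 1.0 μM test compound. Lysates were mixed with buffer containing pNA substrate added at 2 mM: Ac-DEVD-pNA for caspase-3, Ac-LEHD-pNA for caspase-9. Incubated 4 h at 37 °C in the dark, then absorbance read at 405 nm. Activity given as ratio of treated to untreated control cells.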

EJ cells [5] = assay: EdU incorporation assay; type: cell-based, human; conditions: 1.0 μM, 24 h, then 50 μM EdU 4 h
In short: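 EJ cells at 5×10^3 per well treated 24 h with 1.0 μM test compound, washed, then labelled with 50 μM EdU for 4 h at 37 °C in the dark. Fixed in 4% formaldehyde 15 min at room temperature, permeabilised in 0.5% Triton X-100 20 min. Apollo cocktail 30 min, Hoechst 33342 30 min, fluorescence microscopy. Mean ± SD of triplicates.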

[6] = test system: ROS production in EJ cells; assay: Intracellular reactive oxygen species detection; type: cell-based, human; conditions: 1.0 μM, 24 h, DCFH-DA, fluorescence microplate reader
In short: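 EJ cells, with or without 2 h pretreatment with 5 mM NAC, were given 1.0 μM test compound for 24 h. After PBS washes, loaded with 10 μM DCFH-DA for 30 min at 37 °C and washed again. Imaged by fluorescence microscopy and quantified on a plate reader (ex 485/em 520 nm). Values given as percent of control.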

caspase-3 = assay: Caspase-3 activity measurement in cell lysates; type: cell-based, human; conditions: EJ cells, 1.0 μM, 24 h, vs control and TAT-treated cells
In short: as §3

[7] = test system: human immortalized uroepithelium cell line SV-HUC-1; assay: Cell viability MTT assay; type: cell-based; conditions: SV-HUC-1 normal uroepithelium cells
In short: as §1

Bax = assay: Western blotting analysis of Bax; type: cell-based, human; conditions: EJ cells, 1.0 μM, 24 h
In short: as §2

[8] = Equilibrium solubility assay; type: physicochemical; conditions: shake-flask, distilled water pH 7.0, 37°C, UV spectrophotometry; stayed at this level for 6-24 h

SMILES	Effect on apoptosis, NAC treatment alone (EJ cells [1]; 5 mM NAC in the absence of GA and GA-TAT)	Concentration inducing clear cytotoxic effects ([2]; EJ cells, MTT)	IC50 ([2]; Homo sapiens, EJ, 24 h, read-out: 50% inhibitory concentration (IC50))	Percentage of apoptotic cells (AO/EB) (EJ cells [3])	Colony growth (EJ cells [4])	Bcl-2 protein level (Bcl-2)	Percentage of apoptotic cells (Annexin V-FITC/PI flow cytometry) (EJ cells [1])	Effect of caspase inhibitors on induced apoptosis (EJ cells [1])	Caspase-9 activity (caspase-9)	Number of EdU+ cells (EJ cells [5])	ROS production [6]	Caspase-3 activity (caspase-3)	Effect on cell viability [7]	Bax expression level (Bax)	Stirring time at which solubility reached its peak [8]
CC(=O)N[C@@H](CS)C(=O)O [NAC, N-acetyl-L-cysteine]	did not significantly affect apoptosis	–	–	–	–	–	–	–	–	–	–	–	–	–	–
CC(C)=CCC[C@]1(C)C=Cc2c(O)c3c(c(CC=C(C)C)c2O1)O[C@]12C(=C[C@@H]4C[C@H]1C(C)(C)O[C@@]2(C/C=C(/C)C(=O)O)C4=O)C3=O [GA, Gambogic acid]	–	1000 nM	4.95 µM	19.18%±4.35%	significantly decreased	not affected	21.3%±2.27%	completely suppressed	increased	significantly reduced	substantially increased	increased	nearly unaffected	upregulated	–
CC(C)=CCC[C@]1(C)C=Cc2c(O)c3c(c(CC=C(C)C)c2O1)O[C@]12C(=C[C@@H]4C[C@H]1C(C)(C)O[C@@]2(C/C=C(/C)C(=O)N[C@@H](CS)C(=O)N[C@@H](Cc1ccc(O)cc1)C(=O)NCC(=O)N[C@@H](CCCNC(=N)N)C(=O)N[C@@H](CCCCN)C(=O)N[C@@H](CCCCN)C(=O)N[C@@H](CCCNC(=N)N)C(=O)N[C@@H](CCCNC(=N)N)C(=O)N[C@@H](CCC(N)=O)C(=O)N[C@@H](CCCNC(=N)N)C(=O)N[C@@H](CCCNC(=N)N)C(=O)N[C@@H](CCCNC(=N)N)C(=O)O)C4=O)C3=O [GA-TAT]	–	–	–	42.15%±5.23%	further reduced	downregulated	46.4%±4.86%	partially inhibited	further enhanced	markedly less	significantly higher	further enhanced	nearly unaffected	upregulated	4 h

— paper PMC5896666 (Drug Design, Development and Therapy, 2018)
